According to publication PMC7594318 (ACS Omega, 2020):
Where two headings read alike, the source gives them in different places.

Assays:
Type in all cases: cell-based
[1] = tested on: human promyelocytic leukemia HL-60 cells; test: WST-8 cytotoxicity assay, HL-60 cells; conditions: read-out: IC50 (μM) HL-60
Procedure, shortened: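 HL-60 promyelocytic leukemia cells, grown in RPMI 1640 + 10% FBS at 37 °C, 5% CO2, plated at 5000 cells/well with various concentrations for 72 h (DMSO 0.1–0.2% v/v). CCK-8 (WST-8) reagent added for 2 h at 37 °C, absorbance read at 450 nm. Growth is taken as the sample/control absorbance ratio. IC50 is the mean ± SD of triplicate experiments. SN-38 positive control.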

[2] = tested on: human lung adenocarcinoma A549 cells; test: WST-8 cytotoxicity assay, A549 cells; conditions: for IC50: read-out: IC50 (μM) A549; for SI (selectivity index): IC50 against normal MRC-5 cells divided by IC50 against A549 cells
Procedure, shortened: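 Human lung adenocarcinoma A549 cells, kept in DMEM + 10% FBS at 37 °C, 5% CO2, seeded at 2000 cells/well, preincubated 24 h, then exposed to various concentrations for 72 h (DMSO 0.1–0.2% v/v). WST-8 (CCK-8) reagent 2 h at 37 °C, A450. Growth is sample/control absorbance. IC50 is mean ± SD of triplicates. SN-38 positive control. SI = MRC-5 IC50 / A549 IC50.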

[3] = tested on: human normal lung fibroblast MRC-5 cells; test: WST-8 cytotoxicity assay, normal MRC-5 cells; conditions: read-out: IC50 (μM) MRC-5
Procedure, shortened: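 Normal lung fibroblast MRC-5 cells in α-MEM without ribonucleosides/deoxyribonucleosides + 10% FBS. Seeded at 2000 cells/well, preincubated 24 h, then treated with various concentrations for 72 h (DMSO 0.1–0.2% v/v). WST-8 (CCK-8) reagent 2 h at 37 °C, A450. Growth is the ratio of sample to control absorbance. IC50 is the mean ± SD of triplicates. SN-38 positive control.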

[4] = Table 3, WST-8, 72 h, mean ± SD of triplicate experiments
[5] = Table 4, WST-8, 72 h, mean ± SD of triplicate experiments

| Compound | IC50 ([1]; Homo sapiens, HL-60, 72 h) | IC50 ([2]; Homo sapiens, A549, 72 h) | SI (selectivity index) ([2]; Table 3) | IC50 ([3]; Homo sapiens, MRC5, 72 h) | SI (selectivity index) ([2]; Table 4) | IC50 [1, 4] | IC50 [1, 5] | IC50 [2, 4] | IC50 [2, 5] | IC50 [3, 4] | IC50 [3, 5] |
| --- | --- | --- | --- | --- | --- | --- | --- | --- | --- | --- | --- |
| Cn1c2cccc(=O)c-2nc2ccccc21 [1a, pyocyanin] | 5.82 ± 0.133 µM | 5.52 ± 0.28 µM | 3.95 | 21.8 ± 2.55 µM |  |  |  |  |  |  |  |
| Cn1c2ccc(Br)c(=O)c-2nc2ccccc21 [1b, 2-Bromo-5-methylphenazin-1(5H)-one] | 3.07 ± 0.08 µM | 2.59 ± 0.056 µM | 1.30 | 3.36 ± 0.204 µM |  |  |  |  |  |  |  |
| CC(C)=CCn1c2ccc(Cl)c(=O)c-2nc2ccccc21 [3c, 2-Chloro-5-(3-methylbut-2-en-1-yl)phenazin-1(5H)-one] | 2.2 ± 0.07 µM | 0.66 ± 0.016 µM |  | 0.66 ± 0.041 µM | 1.00 |  |  |  |  |  |  |
| CCc1c2c(nc3ccc(O)cc13)-c1cc3c(c(=O)n1C2)COC(=O)[C@]3(O)CC [SN-38, reference compound] |  |  |  |  |  | < 0.05 µM | 0.056 ± 0.002 µM | 0.038 ± 0.003 µM | 0.052 ± 0.003 µM | < 0.1 µM | 0.092 ± 0.001 µM |
